Calls of active or inactive are those of the source. The rule behind the calls is not given here.
Legend:
[1] = system: Meyerozyma guilliermondii; assay: Antifungal activity against Candida guilliermondii IBA 155 assessed as diameter of zone inhibition incubated for 24 hrs by CLSI disc diffusion method; type: functional
Outline: (§1)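 Yeast disc diffusion on Mueller-Hinton agar supplemented with 2% glucose and 0.5 mg/L methylene blue. Compounds in DMSO. Yeasts subcultured on Sabouraud dextrose agar before testing. Zones read after 35 °C, 24 h.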

Escherichia coli = assay: Antibacterial activity against Escherichia coli ATCC 25922 assessed as diameter of zone inhibition measured after 18 hrs by CLSI disc diffusion method; type: functional
Outline: (§2)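 Disc diffusion on Mueller-Hinton II agar. Compounds dissolved in DMSO. Strains stored at -80 °C and subcultured twice on tryptic soy agar before testing. Inhibition zones read after 35 °C, 18 h.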

[2] = system: Staphylococcus epidermidis; assay: Antibacterial activity against Staphylococcus epidermidis ATCC 12228 assessed as diameter of zone inhibition measured after 18 hrs by CLSI disc diffusion method; type: functional; outline: as §2
Pichia kudriavzevii = assay: Antifungal activity against Candida krusei ATCC 6258 assessed as diameter of zone inhibition incubated for 24 hrs by CLSI disc diffusion method; type: functional; outline: as §1
Candida albicans = assay: Antifungal activity against Candida albicans ATCC 90028 assessed as diameter of zone inhibition incubated for 24 hrs by CLSI disc diffusion method; type: functional; outline: as §1
Candida parapsilosis = assay: Antifungal activity against Candida parapsilosis ATCC 22019 assessed as diameter of zone inhibition incubated for 24 hrs by CLSI disc diffusion method; type: functional; outline: as §1
[3] = system: Stenotrophomonas maltophilia; assay: Antibacterial activity against Stenotrophomonas maltophilia ATCC 13637 assessed as diameter of zone inhibition measured after 18 hrs by CLSI disc diffusion method; type: functional; outline: as §2
Candida tropicalis = assay: Antifungal activity against Candida tropicalis IBA 171 assessed as diameter of zone inhibition incubated for 24 hrs by CLSI disc diffusion method; type: functional; outline: as §1
[4] = system: Bordetella bronchiseptica; assay: Antibacterial activity against Bordetella bronchiseptica ATCC 4617 assessed as diameter of zone inhibition measured after 18 hrs by CLSI disc diffusion method; type: functional; outline: as §2
Klebsiella pneumoniae = conditions: ATCC 13883
Enterococcus faecium = assay: Antibacterial activity against Enterococcus faecium ATCC 6057 assessed as diameter of zone inhibition measured after 18 hrs by CLSI disc diffusion method; type: functional; outline: as §2
Saccharomyces cerevisiae = assay: Antifungal activity against Saccharomyces cerevisiae ATCC 9763 diameter of zone inhibition incubated for 24 hrs by CLSI disc diffusion method; type: functional
Outline: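 Disc-diffusion run on Mueller-Hinton II agar with 2% glucose and 0.5 mg/L methylene blue, using compounds in DMSO. Yeast was precultured on Sabouraud dextrose agar (24–48 h, 30 °C). Zones read after 24 h at 35 °C.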

Staphylococcus aureus = assay: Antibacterial activity against Staphylococcus aureus ATCC 6538P assessed as diameter of zone inhibition measured after 18 hrs by CLSI disc diffusion method; type: functional; outline: as §2
Acinetobacter baumannii = assay: Antibacterial activity against Acinetobacter baumannii ATCC 19606 assessed as diameter of zone inhibition measured after 18 hrs by CLSI disc diffusion method; type: functional; outline: as §2
Bacillus subtilis = assay: Antibacterial activity against Bacillus subtilis ATCC 6633 assessed as diameter of zone inhibition measured after 18 hrs by CLSI disc diffusion method; type: functional; outline: as §2
Serratia marcescens = conditions: ATCC 13880
Enterobacter cloacae = assay: Antibacterial activity against Enterobacter cloacae DSM 6234 assessed as diameter of zone inhibition measured after 18 hrs by CLSI disc diffusion method; type: functional; outline: as §2
[5] = Dissociation constant, pKa1 of compound in 0.1 M NaOH by potentiometric analysis; type: physicochemical
Enterococcus faecalis = assay: Antibacterial activity against Enterococcus faecalis ATCC 29212 assessed as diameter of zone inhibition measured after 18 hrs by CLSI disc diffusion method; type: functional; outline: as §2
Proteus mirabilis = assay: Antibacterial activity against Proteus mirabilis ATCC 12453 assessed as diameter of zone inhibition measured after 18 hrs by CLSI disc diffusion method; type: functional; outline: as §2
Pseudomonas aeruginosa = assay: Antibacterial activity against Pseudomonas aeruginosa ATCC 27853 assessed as diameter of zone inhibition measured after 18 hrs by CLSI disc diffusion method; type: functional, organism-based; outline: as §2
Burkholderia cepacia = assay: Antibacterial activity against Burkholderia cepacia ATCC 25416 assessed as diameter of zone inhibition measured after 18 hrs by CLSI disc diffusion method; type: functional; outline: as §2

C[Si]1(C)OB(O)c2cccc(Br)c21
diameter of the inhibition zone (DIZ) [1]: 25 mm
diameter of the inhibition zone (DIZ) (Escherichia coli): inactive
diameter of the inhibition zone (DIZ) [2]: 30 mm
diameter of the inhibition zone (DIZ) (Pichia kudriavzevii): 24 mm
diameter of the inhibition zone (DIZ) (Candida albicans): 17 mm
diameter of the inhibition zone (DIZ) (Candida parapsilosis): 12 mm
diameter of the inhibition zone (DIZ) [3]: 13 mm
diameter of the inhibition zone (DIZ) (Candida tropicalis): 14 mm
diameter of the inhibition zone (DIZ) [4]: inactive
DIZ (Klebsiella pneumoniae): inactive
diameter of the inhibition zone (DIZ) (Enterococcus faecium): 24 mm
diameter of the inhibition zone (DIZ) (Saccharomyces cerevisiae): 30 mm
diameter of the inhibition zone (DIZ) (Staphylococcus aureus): 35 mm
diameter of the inhibition zone (DIZ) (Acinetobacter baumannii): inactive
diameter of the inhibition zone (DIZ) (Bacillus subtilis): 30 mm
DIZ (Serratia marcescens): inactive
diameter of the inhibition zone (DIZ) (Enterobacter cloacae): inactive
pKa [5]: 6.5
diameter of the inhibition zone (DIZ) (Enterococcus faecalis): 16 mm
diameter of the inhibition zone (DIZ) (Proteus mirabilis): 15 mm
diameter of the inhibition zone (DIZ) (Pseudomonas aeruginosa): inactive
diameter of the inhibition zone (DIZ) (Burkholderia cepacia): inactive

— ChEMBL document CHEMBL4346672, “Antimicrobial and KPC/AmpC inhibitory activity of functionalized benzosiloxaboroles” (Eur J Med Chem, 2019)
